Laboratory results from the EternaBench riboswitch data.

System: MS2 coat protein
Test: apparent Kd, MS2 coat protein; higher = weaker binding; RNA-MaP array; tryptophan 2.4 mM where present
Procedure, shortened: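 Designs were transcribed by stalled E. coli RNA polymerase on Illumina sequencing-chip clusters. They were titrated with SNAP-549-labelled MS2 coat protein from 0.7 or 1.5 nM, doubling to 3 µM, in 100 mM Tris-HCl pH 7.5, 80 mM KCl, 4 mM MgCl2, BSA, DTT, yeast tRNA and Tween-20, without and then with constant ligand. The apparent Kd is the median of filtered per-cluster fits after normalisation of green signal to red-channel RNA signal and control-cluster median Fmax.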

[1] = designed as: ON switch for tryptophan, no ligand
[2] = ligand present: tryptophan, designed as: ON switch for tryptophan
[3] = designed as: OFF switch for tryptophan, no ligand
[4] = ligand present: tryptophan, designed as: OFF switch for tryptophan

Sequence: AACACAUGAGGAUCACCCAUGUUCUCGUGUCGAGGACCGGUACGGCCGCCACUCGGUUCUCGCGAGGAUGGUCAAAGACUAUCCA
- apparent Kd [1]: 47.7 nM
- apparent Kd [2]: 42 nM

Sequence: AAGACAUGAGGAUCACCCAUGUCGUGUGAACGAGGACCGGUACGGCCGCCACUCGUUUGAAAAUAAACGAAUGCGGCCUGGGAAA
- apparent Kd [3]: 11 nM
- apparent Kd [4]: 14.2 nM

Sequence: AAUAAACAUGAGGAUCACCCAUGUAGGGUGCGAGGACCGGUACGGCCGCCACUCGGGUGAAAACAUGAGGAUCACCCAUGUAAAA
- apparent Kd [3]: 200 nM
- apparent Kd [4]: 363 nM

Sequence: AAUAAUAAGAAUAACGUACCAGGUGAUCAACGAGGACCGGUACGGCCGCCACUCGAAACAUGAGGAUCACCCAUGUAAUAACAAU
- apparent Kd [3]: 83.4 nM
- apparent Kd [4]: 58.3 nM

Sequence: AAUCAUGGAAACAUGACAUGAGGAUUACUCCGAGGACCGGUACGGCCGCCACUCGCGAGGAGGCGGACAUGAGGAUCACCCAUGU
- apparent Kd [1]: 185 nM
- apparent Kd [2]: 40.2 nM

Sequence: AAUGUGAAGGCGGCCGCCACUGAUAAUAGACAUGAGGAUCACCCAUGUAUAAAUCCUCAAUAAGACAGGACCGGGCCAUCUACGU
- apparent Kd [3]: 105 nM
- apparent Kd [4]: 123 nM

Sequence: AAUUAUCAGUCGGCCGCCACUGACACAUGAGGAUCACCCAUGUAAUAUGGGUAAAAUUAACUGAACAGGACCGGGACAAAUGCUA
- apparent Kd [1]: 381 nM
- apparent Kd [2]: 649 nM

Sequence: ACGCCCGCCUCACAUGAGGAUCACCCAUGUCGAGGACCGGUACGGCCGCCACUCGUCGUCGGUAAUACGGGCGUUGAAUAAUAUA
- apparent Kd [3]: 11.5 nM
- apparent Kd [4]: 49.7 nM

Sequence: ACGUUGUAGUCGGCCGCCACUGUUUUCAUGUUCAACAUGAGGAUCACCCAUGUACCUUUUUUUAUCAGGACCGGGACGUAUUCGA
- apparent Kd [1]: 93.2 nM
- apparent Kd [2]: 40.7 nM

Sequence: AGAUUCGACACGGCCGCCACUCGUGACGGAUUUCCGAGUGUCGAACAUGAGGAUCACCCAUGUCCGAGGACCGGGUGUUGAGUCU
- apparent Kd [3]: 34.1 nM
- apparent Kd [4]: 522 nM

Sequence: AGAUUCGACACGGCCGCCACUUGGAGUGGCUGCUAGCAUGUUACACAUGAGGAUCACCCAUGUCUAAGGACCGGGUGUUGAGUCU
- apparent Kd [3]: 41.1 nM
- apparent Kd [4]: 216 nM

Sequence: AGAUUCGACACGGCCGCCACUUUCAGUGGCUGGUGUCAUGGUGCACAUGAGGAUCACCCAUGUGGAAGGACCGGGUGUUGAGUCU
- apparent Kd [3]: 12.2 nM
- apparent Kd [4]: 58.4 nM

Sequence: AGCAACAAGUCGGCCGCCACUCAAUAAACAUGAGGAUCACCCAUGUAAAUAACAUGAUAAUAAUAGAGGACCGGGACAGUUGCAU
- apparent Kd [1]: 14.4 nM
- apparent Kd [2]: 13 nM

Sequence: AGCACAUGAGGAUCACCCAUGUGUCGGUACCGAGGACCGGUACGGCCGCCACUCGCAGGACAUGAGGAUCACCCAUGUGCCGCCG
- apparent Kd [1]: 25.1 nM
- apparent Kd [2]: 25.4 nM

Sequence: AGCGCGGUGAUGGUAGCCGGACGCUAGGUACGAGGACCGGUACGGCCGCCACUCGGAGUCCUACGACAUGAGGAUCACCCAUGUA
- apparent Kd [1]: 99.3 nM
- apparent Kd [2]: 46.8 nM

Sequence: AUAAUUGGGUUAAUUAGUUUUAGGUCCAGUCGAGGACCGGUACGGCCGCCACUCGUUCCGAGAUACAUGAGGAUCACCCAUGUUA
- apparent Kd [3]: 32.9 nM
- apparent Kd [4]: 34.1 nM

Sequence: AUACAUGAGGAUCACCCAUGUGAUGGCCGGCGAGGACCGGUACGGCCGCCACUCGUGAUCCGUCCUGAAAGCAAAGCUCCCAGCA
- apparent Kd [1]: 55.2 nM
- apparent Kd [2]: 122 nM

Sequence: AUUCAUGGAAACAUGACAUACAUAACCGGUCGAGGACCGGUACGGCCGCCACUCGUUUGGAGGCACAUGAGGAUCACCCAUGUUA
- apparent Kd [1]: 23.7 nM
- apparent Kd [2]: 24.5 nM

Sequence: CCAUAAGUACCGGUCCUCAGAUCCUCAUGACGAGGACCGGUACGGCCGCCACUCGAAACAUGAGGAUCACCCAUGUAAUAAUAUU
- apparent Kd [3]: 27.9 nM
- apparent Kd [4]: 21 nM

Sequence: CCAUCUUCAUCGGCCGCCACUGAACCAAGGAGACAUGAGGAUCACCCAUGUAUGGGAAACCAUCAUAGGACCGGGAUGAAGGUGG
- apparent Kd [1]: 36.1 nM
- apparent Kd [2]: 30.9 nM

Sequence: CGAGUAAGUUCAAUCGAAUAACGGUUUUCGCGAGGACCGGUACGGCCGCCACUCGUGUGAUAUCACACAUGAGGAUCACCCAUGU
- apparent Kd [1]: 77.6 nM
- apparent Kd [2]: 47.4 nM

Sequence: CGUAUUGGAAACAGUACGAGUGAUCCGGUCCGAGGACCGGUACGGCCGCCACUCGAAAUAAAUAAACAUGAGGAUCACCCAUGUA
- apparent Kd [3]: 18.6 nM
- apparent Kd [4]: 28.4 nM

Sequence: CUACAUUUGUAGAAACCGGUCAACAAUAAUCGAGGACCGGUACGGCCGCCACUCGAUGUAAAAUAAACAUGAGGAUCACCCAUGU
- apparent Kd [1]: 18.1 nM
- apparent Kd [2]: 19.3 nM

Sequence: GACGCAUGAGUUGUAAAAGCUCAUGGGUCGCGAGGACCGGUACGGCCGCCACUCGGCUGUACAUGAGGAUCACCCAUGUCAGGGU
- apparent Kd [1]: 275 nM
- apparent Kd [2]: 580 nM

Sequence: GAGCGCGUGGACUGGCGUGCUCCGCUCCGUCGAGGACCGGUACGGCCGCCACUCGACAUGAGGAUCACCCAUGUGUGCGCUCGCG
- apparent Kd [3]: 51.5 nM
- apparent Kd [4]: 96.3 nM

Sequence: GAGUAGAGGACGGCCGCCACUAAACAUGAGGAUCACCCAUGUCGUGAUCCGUUACCUAGAGUAGAUAGGACCGGGUCAUAUAGUC
- apparent Kd [3]: 26.4 nM
- apparent Kd [4]: 21.3 nM

Sequence: GCAUCCUAGUCGGCCGCCACUGACAUGAGGAUCACCCAUGUACAUGAGGAUCACCCAUGUUGUAACAGGACCGGGACUAGGAUGC
- apparent Kd [1]: 99.7 nM
- apparent Kd [2]: 49.5 nM

Sequence: GCAUCCUAGUCGGCCGCCACUGCAACAUGAGGAUCACCCAUGUCAGGCCUCAUGUGUCCUGGUAGCAGGACCGGGACUAGGAUGC
- apparent Kd [1]: 36.8 nM
- apparent Kd [2]: 29.2 nM

Sequence: GCAUCCUAGUCGGCCGCCACUGCAACAUGAGGAUCACCCAUGUCUGCAUCUUCAUGAUGCAGUAGCAGGACCGGGACUAGGAUGC
- apparent Kd [1]: 185 nM
- apparent Kd [2]: 20.2 nM

Sequence: GCUAGGUCAUCGGCCGCCACUAACGAUGGCUCCAACAUGAGGAUCACCCAUGUGCCACAUGCGCAUAGGACCGGGAUGACCUAGC
- apparent Kd [1]: 13 nM
- apparent Kd [2]: 10.5 nM

Sequence: GGCACAUAGUCGGCCGCCACUACUAACACCUCAGACAACAUGAGGAUCACCCAUGUUCCAGAGUGUAGGACCGGGACUAUGUGCC
- apparent Kd [1]: 11.6 nM
- apparent Kd [2]: 10.5 nM

Sequence: GGCACAUAGUCGGCCGCCACUAGGGUGUAGUGGAAUAACAUGAGGAUCACCCAUGUAUUUGGGACUAGGACCGGGACUAUGUGCC
- apparent Kd [3]: 25.2 nM
- apparent Kd [4]: 20 nM

Sequence: GGCCCGGACUUGGAAUGGGUGUUUCCCUCACGAGGACCGGUACGGCCGCCACUCGAAGACAUGAGGAUCACCCAUGUAGUCGACA
- apparent Kd [3]: 44.9 nM
- apparent Kd [4]: 12.5 nM

Sequence: GGGACUAGAUCGGCCGCCACUGAUGGGACAUGAGGAUCACCCAUGUACGAAGUGAUCCAAUAAAUCAGGACCGGGAUCACUUGUA
- apparent Kd [3]: 125 nM
- apparent Kd [4]: 225 nM

Sequence: GGGUCAGGCGCGGCCGCCACUGCGGUGAUGUGACAUGAGGAUCACCCAUGUUGUCAUGUGGCACAUAGGACCGGGCGCCUGGCCC
- apparent Kd [3]: 29.2 nM
- apparent Kd [4]: 31.6 nM

Sequence: GGUUACUCUACGGCCGCCACUGAUUAUUUAUAGUCCUGUACAUAAACAUGAGGAUCACCCAUGUACAGGACCGGGUAGUGUAACC
- apparent Kd [1]: 34.9 nM
- apparent Kd [2]: 35.6 nM

Sequence: GGUUACUCUACGGCCGCCACUGUAAAGUAAAUAUUAAUGUACAUGACAUGAGGAUCACCCAUGUACAGGACCGGGUAGUGUAACC
- apparent Kd [1]: 42.8 nM
- apparent Kd [2]: 18.5 nM

Sequence: GUCGGUACGUCGGCAAAGCCGAUGUGCCAGCGAGGACCGGUACGGCCGCCACUCGUACAUGAGGAUCACCCAUGUCCGGUCCGGC
- apparent Kd [1]: 69.2 nM
- apparent Kd [2]: 70.7 nM

Sequence: GUUGGAUACUCGGCCGCCACUGAGAGAGUCAUGUGAACAUGAGGAUCACCCAUGUAAUAUAUAUACAGGACCGGGAGUGUUGUAA
- apparent Kd [3]: 21.6 nM
- apparent Kd [4]: 16.8 nM

Sequence: UAAACUACACAUGAGGAUCACCCAUGUGGCCGAGGACCGGUACGGCCGCCACUCGUGUGUUAAUAAAAGAACUGCAAGGUUCUGU
- apparent Kd [1]: 350 nM
- apparent Kd [2]: 84 nM

Sequence: UAACAUGAGGAUCACCCAUGUAUACUAAGUCGAGGACCGGUACGGCCGCCACUCGAAAUUGAAGAAUUGGCGGUAAAUGUAAGUA
- apparent Kd [3]: 12.2 nM
- apparent Kd [4]: 12.5 nM

Sequence: UAACAUGAGGAUCACCCAUGUUUGAAGGAACGAGGACCGGUACGGCCGCCACUCGACGAGUGGAUGAGAAGUGGGAUAGUGUGCU
- apparent Kd [1]: 13.2 nM
- apparent Kd [2]: 13.8 nM

Sequence: UAAUCCGGUCCUCGAUAAUCCUCAUGUAAACGAGGACCGGUACGGCCGCCACUCGAUAACAUGAGGAUCACCCAUGUAAUAAUAA
- apparent Kd [3]: 89.5 nM
- apparent Kd [4]: 46.5 nM

Sequence: UAAUGCAGGUCGGCCGCCACUACAAACAUGAGGAUCACCCAUGUAGUUACUGGGUGAAGUGGCAGUAGGACCGGGACCUGCAUAA
- apparent Kd [1]: 289 nM
- apparent Kd [2]: 342 nM

Sequence: UACAUGAGGAUCACCCAUGUCCCAUGUGAACGAGGACCGGUACGGCCGCCACUCGACCGAGGCGGCACAUGAGGAUCACCCGCAU
- apparent Kd [1]: 736 nM
- apparent Kd [2]: 1580 nM

Sequence: UACUUGCUGACGGCCGCCACUAGAACAUGAGGAUCACCCAUGUACCUGGUCCUUCAUGGGUGGACUAGGACCGGGUCAGCAAGAU
- apparent Kd [3]: 339 nM
- apparent Kd [4]: 549 nM

Sequence: UAGUCCGCGACGGCCGCCACUCGCUGAUGCACAUGUGUCCGGGACAUGAGGAUCACCCAUGUUUCGAGGACCGGGUCGAUCCUAA
- apparent Kd [1]: 78.2 nM
- apparent Kd [2]: 57 nM

Sequence: UAUGAGCGCACGGCCGCCACUGUCUUCAUCUGUUUGUCUACAUGAGGAUCACCCAUGUUGGUUUACAGGACCGGGUGCAACUAUG
- apparent Kd [1]: 27.8 nM
- apparent Kd [2]: 22.4 nM

Sequence: UAUUAUCAGUCGGCCGCCACUGACACAUGAGGAUCACCCAUGUAAUUUGGGUUAUAUAUAAAUUACAGGACCGGGACAAAGGCUA
- apparent Kd [3]: 358 nM
- apparent Kd [4]: 295 nM

Sequence: UCGGGCAUAGCGGCCGCCACUGUUUGGCGUGCGGAUGACGGAACAUGAGGAUCACCCAUGUUGUUUAGGACCGGGCUUGCGUCGU
- apparent Kd [3]: 13.2 nM
- apparent Kd [4]: 15.2 nM

Sequence: UGCAUUAUACAUGGAUCACCCAUGUAGACACGAGGACCGGUACGGCCGCCACUCGGAAGAGGAAACAUGAGGAUCACCCAUGUGA
- apparent Kd [1]: 78.5 nM
- apparent Kd [2]: 78.2 nM

Sequence: UGGGUCGGAUGAGUAAAUUGUCGGACUCAUCGAGGACCGGUACGGCCGCCACUCGGUUGUACAUGAGGAUCACCCAUGUCAGGGU
- apparent Kd [1]: 364 nM
- apparent Kd [2]: 223 nM

Sequence: UUAUAUACUACGGCCGCCACUGAACAUGAGGAUCACCCAUGUAAUGUUCAGACGUCUUUAGACGACAGGACCGGGUAGAAUUAAA
- apparent Kd [1]: 119 nM
- apparent Kd [2]: 109 nM
